Only some compounds are listed: those with a hit (about 1.8% of all), similar ones and a draw of the others.
NOD2 RIPK2 PPI – NOD2-RIPK2 protein interaction inhibition; inhibition, % at 4.98 µM; O43353; CHO BLA complementation NOD2-RIPK2, CCF4 ratio; 360,000 compounds, 0.38% hits; in the data active = inhibition above about 21%;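 also: 0% = vehicle only and 100% = reference blocker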
Target sequence (O43353 whole entry, looked up): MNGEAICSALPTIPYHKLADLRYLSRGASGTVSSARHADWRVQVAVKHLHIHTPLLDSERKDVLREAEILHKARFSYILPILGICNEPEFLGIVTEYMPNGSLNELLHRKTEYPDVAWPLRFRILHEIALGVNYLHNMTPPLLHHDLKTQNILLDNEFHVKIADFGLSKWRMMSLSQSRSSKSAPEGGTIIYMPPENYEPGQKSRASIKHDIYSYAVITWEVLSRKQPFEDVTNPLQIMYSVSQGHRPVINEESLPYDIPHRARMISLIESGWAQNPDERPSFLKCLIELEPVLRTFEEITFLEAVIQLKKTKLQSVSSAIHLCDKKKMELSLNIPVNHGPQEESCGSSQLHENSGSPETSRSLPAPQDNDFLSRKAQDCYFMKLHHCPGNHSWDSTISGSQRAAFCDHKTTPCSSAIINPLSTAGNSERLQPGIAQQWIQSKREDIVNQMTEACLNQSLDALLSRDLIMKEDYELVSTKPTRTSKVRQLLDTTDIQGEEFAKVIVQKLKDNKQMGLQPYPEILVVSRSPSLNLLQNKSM
TLR4 MyD88 comp – blocks binding of human TLR4 to MyD88; HeLa CL3-4 TLR4/MyD88 BLA complementation, FRET ratio; O00206+Q99836; AID 861; 200,000 compounds, 0.18% hits; inhibition, % at 8.4 µM; in the data active = inhibition above about 25%;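 also: 0% = vehicle and 100% = reference inhibitor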
TLR9-MyD88 block – blocks human TLR9 binding to MyD88; inhibition, % at 4.98 µM; Q9NR96+Q99836; CHO BLA complementation TLR9-MyD88, CCF4 FRET ratio; 340,000 compounds, 0.21% hits; AID 504734;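 active = inhibition above the mean over all tested compounds plus 3 SD, cut at about 21% in these data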;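 also: 0% = DMSO only wells and 100% = clavulanate BLA inhibitor control wells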
MC4R antag cAMP – human MC4R antagonism in cAMP assay; MC4R-expressing cells, MTII-stimulated cAMP, LANCE TR-FRET; inhibition, % at 6.5 µM; 360,000 compounds, 0.48% hits; AID 540295;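 active = inhibition above its plate's cutoff, the mean of tested wells on that plate plus 3 SD, cut at about 29% in these data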;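 also: 0% = Melanotan II alone and 100% = Melanotan II plus saturating MCL0020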
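System: U2OS-MC4R stable cell line; Technique: Eu-cAMP/anti-cAMP TR-FRET, emission 671 nm; Repeats: single well per compound; Also added: Melanotan II; Dosing: one concentration, 6.5 µM nominal; Schedule: 30-min compound, 1-h challenge, 1-h detection, room temperature.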
MC4R ag barr – human MC4R agonism via beta-arrestin; P32245; U2OS MC4R beta-arrestin complementation, luminescence; percent of melanotan II response, DMSO zero; activation, % at 8.9 µM; 360,000 compounds, 0.98% hits; AID 540308;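 active = activation above a per-plate cutoff, the mean activation of sample wells on that plate plus 3 SD, cut at about 8% in these data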
Starred values were filed as active, the others as inactive; · = no result given.

SMILES	NOD2 RIPK2 PPI	TLR4 MyD88 comp	TLR9-MyD88 block	MC4R antag cAMP	MC4R ag barr
COC(=O)C1=C(C)N(Cc2ccccc2)C(=NCc2cccc(Cl)c2)N[C@H]1c1cccc(F)c1	-3	·	-3	9	13*
COc1ccccc1N/C(=N/S(=O)(=O)c1ccc(C)cc1)c1ccc(Cl)cc1	3	-7	-3	30*	0
Cc1ccc(C(=O)CN2/C(=C(\O)c3ccccc3)C(=O)c3ccccc3S2(=O)=O)c(C)c1	0	-6	0	-3	12*
COC(=O)c1ccccc1NC(=S)NC(=O)COc1ccc(C(C)C)cc1	-6	0	8	1	1
C=CCC[C@H](Cc1ccc(F)cc1)C(=O)OC[C@@H](Cc1c[nH]c2ccccc12)NC(=O)[C@@H](CC=C)CC(=O)N[C@@H](CO)Cc1ccccc1	-4	·	7	18	8
C[C@@H](C(=O)CC(=O)OC(C)(C)C)[C@@H](O)c1c(F)cccc1Cl	1	·	4	3	-2
Cc1cc(C)c2c(N)c(C(=O)Nc3ccccc3Cl)sc2n1	5	·	·	4	8.4*
Cc1nc(N2CCCCC2)c2c(C)c(C(=O)Nc3ccc4c(c3)OCCO4)sc2n1	0	·	4	9	0
Cc1ccc(C(=O)/C=C/Nc2ccc3c(c2)OCO3)cc1	5	6	-2	5	12*
Cc1ccc(-c2ccc(=O)n(CC(=O)N3CCN(c4cc(Cl)ccc4C)CC3)n2)cc1	-6	3	6	11	8.5*
COc1ccc(-c2cccc(C(=O)Nc3ccc(C)cc3)c2)cc1	-3	-1	6	1	8.6*
Cc1cc(NC(=O)CSc2nc(C(C)C)nc3sc(C)c(C)c23)no1	-12	5	-6	-4	8.4*
O=C(NCCCN1CCCC1=O)c1cccc(S(=O)(=O)N2CCCCC2)c1	-4	·	-2	-1	-1
CCc1ccc(-c2nc(CN3CCC(C(=O)N4CCN(c5ccccc5)CC4)CC3)c(C)o2)cc1	11	-18	1	9	9.5*
Cc1nc2ccccc2n2c(O)c(CC(=O)O)cc12	11	-23	9	-30	8.3*
CCOC(=O)c1cc(C#N)c(NCc2ccccc2)nc1C	-4	-11	7	-7	8.8*
COc1ccc(/C=C/C(=O)c2cc(Br)ccc2OC(=O)c2ccco2)cc1OC	-1	-2	-6	12	-3
COc1cccc(C2c3[nH]c4ccccc4c3C[C@H]3C(=O)N(c4ccccc4C(=O)NCCCN4CCOCC4)C(=O)N23)c1 (some centres undefined)	4	·	-9	11	-2
Cc1c(Cc2ccccc2)sc(/N=C/c2c(O)ccc3ccccc23)c1C(N)=O	13	0	11	-2	10*
COCC(=O)N/N=C(\C)CC(=O)Nc1ccccc1C(N)=O	23*	5	6	2	-1
O=C(Nc1ccc2c(c1)OCCO2)C(c1ccccc1F)n1c(=O)c(-c2ccco2)nc2ccccc21 (centres undefined)	4	·	·	·	·
O=C(NC1=C(Nc2ccc(Cl)cc2)C(=O)c2ccccc2C1=O)c1ccccc1	-9	-14	-4	-1	-2
COC(=O)[C@H](Cc1ccccc1)NC(=O)NCCc1ccc(S(N)(=O)=O)cc1	1	3	2	1	-2
O=C(Nc1ccccc1C(=O)Nc1ccccc1)c1cccs1	-1	·	-14	10	9.0*
COc1ccc(CN2CCNC(=O)C2CC(=O)N(C)C2CCCCC2)cc1OC (centres undefined)	-10	·	0	10	0
SMILES	NOD2 RIPK2 PPI	TLR4 MyD88 comp	TLR9-MyD88 block	MC4R antag cAMP	MC4R ag barr
Cc1ccc(Cn2c(=S)[nH]c3ccccc3c2=O)cc1	-11	·	-15	19	3
CCc1cccc2c(N=O)c(O)[nH]c12	3	4	20	-17	1
COc1ccccc1CNS(=O)(=O)CCNCCc1ccccc1	5	·	4	5	0
CCc1ccc(OCC(=O)NC(=S)Nc2ccc(S(=O)(=O)NC3CCCCC3)cc2)cc1	-7	4	2	-9	8.3*
NC(N)=N/N=C/c1ccc(OCc2ccccc2Cl)cc1	2	4	6	2	22*
CCNC(=S)N1CCC(C(=O)c2ccc(F)cc2)CC1	8	·	7	0	-2
COc1cc(/C=N\NC(=O)c2ccc(C)nc2)ccc1OC(=O)c1cccc(F)c1	-1	·	-3	6	9.1*
CC(=O)Oc1cccc(N2C(=O)c3ccc(C(=O)Nc4c[nH]c(=O)[nH]c4=O)cc3C2=O)c1	2	6	-3	42*	0
CCOC(=O)/C(=C/C1=CC(=C/N(C)C)/C(=O)O1)C(C)=O	-4	·	4	-21	0
N#Cc1c(NC(=O)c2ccccc2)sc2c1CCCCC2	-6	-10	1	-1	8.3*
COc1ccc(/C=N/NC(=O)CCCOc2ccc(Cl)cc2Cl)cc1	-2	8	3	-1	2
CSc1nc2sc3c(c2c2nnnn12)CCCC3	0	-4	3	1	8.3*
CCSc1nc2c(c(=O)[nH]c(=O)n2C)n1CC(O)COc1ccccc1 (centres undefined)	-6	2	0	23	1
COc1ccc(NC(=O)CCN(c2ccc(OC)cc2)S(=O)(=O)c2ccc(C)c(C)c2)cc1	-2	·	-1	17	0
CC(C)(C)c1cc(NC(=O)Nc2ccccc2OC(F)(F)F)no1	-4	·	2	15	8.7*
Cc1ccc(NC(=O)C(Cc2ccccc2)NC(=O)OCc2ccccc2)cc1C (centres undefined)	0	-11	-10	11	8.8*
CCOC(=O)N1CCN(CC(O)COc2ccccc2C(C)C)CC1 (centres undefined)	2	-8	-12	-4	1
CC(=O)c1ccc(NC(=O)c2cccc(NC(=O)c3ccccc3)c2)cc1	-9	·	-7	1	8.4*
COc1ccc(/C=N/Nc2nc(C)c([N+](=O)[O-])c(N(C)c3ccccc3)n2)cc1OC	-7	-2	-8	2	20*
Cc1csc(NC(=O)COc2ccc3c(C)cc(=O)oc3c2)n1	-7	-5	9	-9	9.4*
COc1cc(/C=N/OCC(=O)Nc2ccc(OC(F)F)cc2)ccc1OCc1ccccc1	7	-14	-2	-15	5
Cc1nc(SCc2ccc(OCCC(C)C)cc2)n[nH]1	-14	-7	-2	11	-1
O=C(CCCc1ccccc1)NCCc1ccccc1	-8	·	8	-1	0
COc1ccc(NC(=O)C(Cl)=C(Cl)Cl)cn1	-3	2	6	18	-3

Source: PubChem
